# Only some compounds are listed: those with a hit (about 3.5% of all), similar ones and a draw of the others.
# RGS4 pot – potentiators or activators of RGS4. HEK293 M3R/inducible RGS4, carbachol calcium flux Fluo4; stronger effect = lower value. B-score at 10 µM. 310,000 tested, 0.92% active. AID 463111;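 active = B-score of the integrated calcium signal more than 4 SD below the library mean, with starting fluorescence not abnormally high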;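 note: negative B-score means reduced calcium response which marks RGS4 activation or potentiation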
#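 Assay system: Inducible-RGS4 HEK293 cells carrying M3 receptor | Schedule: Compound preincubation 20 min at room temperature before agonist | Signal: Kinetic calcium fluorescence imaging with Fluo4-AM dye, 2 µM | Read-out basis: B score from integrated fluorescence ratio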
# MrgX1 antagonist – human MrgX1 receptor antagonism, primary screen; B-score at 10 µM; Q96LB2; MRGX1-HEK293 calcium flux, Fluo-4, BAM8-22 antagonism; stronger effect = lower value; 310,000 tested, 1.3% active;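 active = calcium-response B-score plate-corrected more than 3 library SD below zero, starting fluorescence within 5 deviations, no agonist response on first addition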;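 note: peak minus trough fluorescence over baseline after final BAM8-22 challenge near maximal dose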
# MrgX1 agonist – human MrgX1 receptor agonism, primary screen; Q96LB2; MrgX1-HEK293 cells, Fluo-4 calcium fluorescence, agonist mode; stronger effect = higher value; B-score at 10 µM; 310,000 tested, 0.44% active;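 active = calcium response B-score plate-corrected fluorescence ratio at least 3 library SD, with starting fluorescence B-score inside 5 SD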
#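 Material: HEK293 cells stably expressing human MrgX1 receptor | Quantity: 15,000 cells per well | Times: Cells plated overnight, dye loaded 0.5 h 37 °C, 0.5 h room temperature | Measured by: Kinetic Fluo-4 NW fluorescence of intracellular calcium | Control set: Positive and negative controls per plate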
# MrgX1 allo act – allosterically activates human MrgX1 receptor signaling | Q96LB2 | MrgX1-HEK293, Fluo-4 calcium flux, FDSS; stronger effect = higher value | B-score at 10 µM | 310,000 tested, 0.63% active | AID 588675;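 active = plate-corrected calcium response at least 3 library SD above typical, normal starting fluorescence, not activating the receptor alone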;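 note: compound read alongside a low EC10 to EC30 dose of BAM8-22 agonist; peak minus trough fluorescence over baseline measured at the second addition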
# RGS4 inh – human RGS4 inhibition | B-score at 10 µM | 310,000 tested, 0.45% active | HEK293 M3R/RGS4 inducible, Fluo-4 calcium flux; stronger effect = higher value; triggered by carbachol at its EC20 | P49798;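 active = B-score, a plate-corrected calcium signal, over three deviations above library mean, with baseline fluorescence within five deviations of library mean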;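 note: RGS4 expression induced by doxycycline in cells with stable M3 receptor; B-score is computed from the integrated fluorescence ratio over baseline after carbachol; higher B-score means a larger calcium signal and so more RGS4 inhibition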
# Target sequence (P49798 whole entry, looked up): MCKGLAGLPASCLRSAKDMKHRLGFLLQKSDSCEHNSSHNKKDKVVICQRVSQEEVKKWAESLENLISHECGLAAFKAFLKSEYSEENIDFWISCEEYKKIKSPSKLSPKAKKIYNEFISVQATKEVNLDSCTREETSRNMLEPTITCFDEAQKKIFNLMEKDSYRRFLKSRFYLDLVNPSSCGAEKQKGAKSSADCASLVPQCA
# MrgX1 ant reconf – confirmation of human MrgX1 receptor antagonists; 2,300 tested, 19% active; shares compounds with MrgX1 antagonist; remaining BAM8-22 calcium response % of control (stronger effect = lower value), % at 10 µM; MrgX1-HEK293, BAM8-22 calcium flux, Fluo-4; stronger effect = lower value;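 active = remaining agonist calcium response no higher than 100% minus 3 SD of agonist-only control wells, with starting fluorescence near control levels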;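 note: agonist BAM8-22 given at a near maximal EC90 to ECmax level; peak minus minimum fluorescence divided by baseline after agonist addition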
# HEK293 Ca flux – counter-screen for MrgX1 antagonists: effect in parental HEK293 cells; shares compounds with MrgX1 antagonist; 4,000 tested, 2% active; Fluo-4 calcium fluorescence, FDSS; fluorescence ratio F(max-min)/F0 at 10 µM;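 active = duplicate-averaged calcium fluorescence ratio at least three times the standard deviation of buffer wells, a nonspecific response in parental cells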
# HEK293 Ca counter – activity in parental HEK293 cells without MrgX1. shares compounds with MrgX1 antagonist. 4,000 tested, 0.4% active. parental HEK293 calcium flux, Fluo-4 fluorescence ratio; stronger effect = higher value. AID 624114. fluorescence ratio F(max-min)/F0 at 10 µM;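 active = calcium fluorescence ratio, averaged over duplicates, at least 3 SD of the buffer-well ratio, meaning a nonspecific response in receptor-free cells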;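 note: untransfected parental HEK293 lacking MrgX1 used as counterscreen for MrgX1 allosteric activators; fluorescence change taken during the second addition on a kinetic imager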
# HEK293 Ca cntr2 – activity in parental HEK293 cells lacking MrgX1 receptor; fluorescence ratio F(max-min)/F0 at 10 µM; Fluo-4 calcium fluorescence (FDSS); stronger effect = higher value; shares compounds with MrgX1 antagonist; 4,000 tested, 8.7% active;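 active = calcium fluorescence ratio at least three times the spread of buffer wells, meaning a non-specific response in parental cells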
# Numbers without * were called inactive; i = inactive; / = no result given; ! = a repeat was not active.
SMILES,RGS4 pot,MrgX1 antagonist,MrgX1 agonist,MrgX1 allo act,RGS4 inh,MrgX1 ant reconf,HEK293 Ca flux,HEK293 Ca counter,HEK293 Ca cntr2
CCN(CC)S(=O)(=O)c1cccc(-c2nnc(SCC(N)=O)n2C)c1,i,-6.7*,i,i,i,84%*,i,i,i
O=C(Nc1ccccc1F)c1ccc(C(=O)c2ccccc2)cc1,i,-5.6*,i,i,i,84%*,i,i,i
Cc1cc(C)nc(SCC(=O)N2CCCCC2)n1,i,i,i,i,i,/,/,/,/
CCOC(=O)COc1ccc2c(c1)C(=O)CC1(CCCCC1)O2,i,-7.6*,i,i,i,i,i,i,i
O=C(O)CCSc1ccc2ccccc2n1,i,-6.7*!,i,i,i,i,i,i,i
Cc1cccc(NCc2ccc(Br)cc2)n1,i,i,i,i,i,/,/,/,/
COc1ccccc1NC(=O)CCC(=O)OCc1ccc(Cl)cc1,i,-4.8*,i,i,i,i,i,i,i
Cc1sc2nc(SCC(=O)N3CCCCC3)[nH]c(=O)c2c1C,i,-7.3*,i,i,i,i,i,i,i
CC(=O)c1sc2nsc(SCCN3CCCCC3)c2c1N,i,-5.2*,i,i,i,i,i,i,52*
Cc1ccc(C)c(S(=O)(=O)N2CCCCC2CCNC(=O)C(=O)NC2CC2)c1 (centres undefined),i,i,i,i,i,/,/,/,/
NC(=O)c1ccsc1NC(=O)CCS(=O)(=O)c1ccc(F)cc1,i,-5.9*,i,i,i,80%*,i,i,i
O=C1Nc2ccc(S(=O)(=O)N3CCCC3)c3cccc1c23,i,i,i,i,i,/,/,/,/
CC(OC(=O)c1ccc(Cl)nc1)C(=O)NCc1ccc2c(c1)OCO2 (centres undefined),i,i,i,i,i,/,/,/,/
O=S(=O)(c1ccc(Br)cc1)N1CCCc2ccccc21,i,i,i,i,i,/,/,/,/
COc1ccc2oc(C(=O)OCC(=O)NC3CCCCC3)c(C)c2c1,i,i,i,i,i,/,/,/,/
CCS(=O)(=O)c1nc(S(=O)(=O)c2ccc(Cl)cc2)c(N2CCC(C(N)=O)CC2)s1,i,i,i,i,i,/,/,/,/
Cc1ccc2[nH]c3c(c2c1)CCc1cn[nH]c1-3,i,-4.9*,i,i,i,i,i,i,i
CCCCOc1ccc(C2OC34CCCCC3C(C#N)(C#N)C2(C#N)C(=N)O4)cc1 (centres undefined),i,i,i,i,i,/,/,/,/
O=C(NNC(=S)NC1CCCCC1)c1ccccc1O,i,i,i,i,i,/,/,/,/
O=C(NCCSCc1ccco1)Nc1cc(Cl)cc(Cl)c1,i,-5.4*,i,i,i,68%*,i,i,i
CC1(C)NC(=O)N(CC(=O)N2CCN(c3cccc(C(F)(F)F)c3)CC2)C1=O,i,-6.5*,i,i,i,67%*,i,i,i
